According to paper PMC9073098 (RSC Advances, 2019):

Assay: Absorption and fluorescence measurements
Type: physicochemical
Settings: for Absorption maximum λmaxAb / Fluorescence quantum yield ΦF: CM : ACN (4 : 1, v/v); for Absorption maximum λmaxAb: RPMI 1640 cell medium pH 7.5, 25 °C, c = 0.6 μM; for Fluorescence quantum yield ΦF: cell medium pH 7.5, 25 °C, average of three measurements; for Extinction coefficient ε: PB : ACN (4 : 1, v/v), 10 mM phosphate buffer pH 7.5, 25 °C
In short: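 UV-Vis absorption and corrected fluorescence spectra at 25 °C in 1 cm quartz cells, ~0.5–0.6 μM dye in 10 mM phosphate buffer pH 7.5 or RPMI 1640 medium pH 7.5 (serum containing acetylcholinesterase). Excitation 532 and 710 nm. ΦF relative to ICG in methanol (0.044) and Cy3 in PBS (0.04), absorbance 0.04–0.06 at excitation. Three independent measurements averaged, reproducibility within 5%.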

With `CN1C(=CC=C2CCCC(=CC=C3N(CCCCCC(=O)O)c4ccccc4C3(C)C)C2=O)C(C)(C)c2ccccc21` [RD, 6-(3,3-Dimethyl-2-(2-(2-oxo-3-(2-(1,3,3-trimethylindolin-2-ylidene)ethylidene)cyclohexylidene)ethylidene)indolin-1-yl)hexanoic acid] the “Absorption maximum λmaxAb” value was 526 nm, the “Fluorescence quantum yield ΦF” value was 2.6 ± 0.1% and the “Extinction coefficient ε” value was 57 000 M^−1 × cm^−1.

With `C[N+]1=C(C=CC2=C(OC(=O)CCCc3ccc(N(CCCl)CCCl)cc3)C(=CC=C3N(CCCCCC(=O)O)c4ccccc4C3(C)C)CCC2)C(C)(C)c2ccccc21` [IRD-CLB, 2-(2-(2-((4-(4-(bis(2-chloroethyl)amino)phenyl)butanoyl)oxy)-3-(2-(1-(5-carboxypentyl)-3,3-dimethylindolin-2-ylidene)ethylidene)cyclohex-1-en-1-yl)vinyl)-1,3,3-trimethyl-3H-indol-1-ium] the “Absorption maximum λmaxAb” value was 785 nm, the “Fluorescence quantum yield ΦF” value was 6.3 ± 0.5% and the “Extinction coefficient ε” value was 160 000 M^−1 × cm^−1.
